# In the library only some 2% were active in any assay of this set; here they are far more common.
# FN deposit inh: fibronectin deposition inhibition; AH1F fibroblasts, Alexa488-fibronectin deposition fluorescence, overnight; inhibition, % at 12.6 µM; hit rate 0.086% among 350,000; AID 743247;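 active = mean inhibition across replicates of 30% or more, regardless of how many single replicates reach that level; inconclusive = mean under 30% yet at least half of replicates reach 30%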;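 also: positive control wells lacked labelled fibronectin entirely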
#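 Schedule: 1 h cell adhesion before compound, then overnight fibronectin incubation; test system: AH1F fibroblast monolayer depositing Alexa488-labelled fibronectin into matrix; quantity: 10000 AH1F cells per well; probe or stimulus: fluorescent fibronectin at 24 nM final; signal: fluorescence, ex 485 nm, em 525 nm; evaluation: percent inhibition as loss of matrix-bound fibronectin fluorescence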
# DENV2 CPE: inhibitors of DENV2 cytopathic effect. DENV2-infected cells, cytopathic effect rescue, plate reader. CPE inhibition, % at 9.99 µM. hit rate 1.7% among 350,000. AID 651640; in the data active = CPE inhibition above about 20%, passing the limit was not always enough; inconclusive = no clear call, values can overlap the other calls; tested in BHK-21 cells;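 also: 0% = median of neutral control wells and 100% = median of positive control wells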
# CaV13 FRET inh: Primary screen for inhibitors of IQ motif and Ca2+-dependent inactivation inhibitor domain binding in CACNA1D, Förster resonance energy transfer in living cells, …; HEK cells, CFP/YFP FRET ICDI-IQ, plate reader, 10 min; percent FRET-ratio fall versus neutral wells; inhibition, % at 12.3 µM; hit rate 0.098% among 340,000; AID 743397;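 active = mean replicate inhibition of at least 30% and at least 1% of replicates passing that level; inconclusive = only one of the two criteria is met; inactive = neither criterion is met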;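 also: 0% = median of the neutral control wells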
# XiGFP reactiv: X-chromosome reactivation activator. XiGFP mouse fibroblasts, % GFP-positive cells imaging, 3 d; cells co-treated with 5-aza-dC sensitizer; scaled so ellipticine positive control = 100%. activation, % at 7.58 µM. hit rate 0.055% among 360,000;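 active = mean normalized replicate activation at least 10% and every replicate at or above 10%; inconclusive = only one of the two criteria met; inactive = mean below 10% and not all replicates reach 10%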;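 also: 0% = median of on-plate neutral control wells and 100% = ellipticine 6 µM median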
#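 material = 68-5-11 XiGFP fibroblast line | medium = DMEM plus 5-aza-dC sensitizer | schedule = 3 days compound exposure | benchmarks = positive control ellipticine, 6 µM final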
# Casp6 inh: caspase-6 (human) enzyme inhibition. hit rate 0.53% among 350,000. inhibition, % at 12.5 µM. purified caspase-6, Z-VEID-R110 cleavage fluorescence. P55212;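 active = mean inhibition across replicates at least about 35%, with every replicate also reaching that limit, limit read from the data; inconclusive = only one of the two criteria met; inactive = neither criterion met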;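 also: 0% = median of neutral control wells and 100% = no fluorescence left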
# Target sequence (P55212 24-179 limits assumed): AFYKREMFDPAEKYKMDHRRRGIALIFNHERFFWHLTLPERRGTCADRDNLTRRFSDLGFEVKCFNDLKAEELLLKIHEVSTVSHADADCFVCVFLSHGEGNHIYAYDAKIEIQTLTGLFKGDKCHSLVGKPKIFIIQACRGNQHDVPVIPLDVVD
# Target sequence (P55212 194-293 limits assumed): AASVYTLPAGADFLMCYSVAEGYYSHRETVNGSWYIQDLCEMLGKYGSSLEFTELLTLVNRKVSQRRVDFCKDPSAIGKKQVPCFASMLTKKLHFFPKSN
# Active calls of the source: *; u = inconclusive; x = not tested or not shown; + = active, no number.
SMILES,FN deposit inh,DENV2 CPE,CaV13 FRET inh,XiGFP reactiv,Casp6 inh
CN(C)S(=O)(=O)N1CCC(Oc2ccc(C(=O)N3CCCCCCC3)cc2)CC1,-1,45*,-4,0,1
COCC(=O)N1[C@H](CO)[C@@H](c2ccccc2-c2cccc(F)c2)[C@@H]1C#N,-8,-5,x,0,1
COc1ccc2c3c(n(C)c2c1)[C@H](CO)N(Cc1nccs1)CC31CCN(C)CC1,x,10,x,0,x
C[C@@H]1CN([C@H](C)CO)C(=O)c2cc(NC(=O)Nc3ccc4c(c3)OCO4)ccc2O[C@@H]1CN(C)Cc1ccc(-c2ccccc2)cc1,x,-1,x,0,-2
COC(=O)[C@]1(Sc2ccc(OC)cc2)CC(=O)N[C@@H]1c1ccccc1,6,72*,-6,0,3
C[C@@H]1CN([C@@H](C)CO)C(=O)c2ccccc2-c2ccccc2CO[C@@H]1CN(C)C(=O)Cc1ccccc1,3,x,x,1,x
C[C@H]1CN([C@@H](C)CO)C(=O)c2cccc(NC(=O)Nc3ccc4c(c3)OCO4)c2O[C@H]1CN(C)Cc1ccccc1,x,5,x,0,4
Cc1noc(C)c1S(=O)(=O)N(C)C[C@H]1Oc2ccc(NS(C)(=O)=O)cc2C(=O)N([C@H](C)CO)C[C@@H]1C,x,x,x,0,x
COc1ccc(CN=C(N)N=C(N)N)cc1Cl,-1,0,-3,0,56*
CNC[C@@H]1OCCCC[C@H](C)Oc2ccc(NC(=O)Nc3cccc4ccccc34)cc2C(=O)N([C@H](C)CO)C[C@@H]1C,x,x,x,0,x
COc1ccc(NC(=O)N(C)C[C@H]2Oc3cc(-c4cccc(C(=O)N(C)C)c4)ccc3S(=O)(=O)N([C@@H](C)CO)C[C@H]2C)cc1,x,-3,x,-1,x
C[C@@H]1CN([C@@H](C)CO)C(=O)c2cccc(NC(=O)CCCCCC(=O)Nc3ccccc3N)c2O[C@@H]1CN(C)Cc1ccc2c(c1)OCO2,x,50*,x,0,2
C[C@@H]1CN([C@@H](C)CO)C(=O)c2cc(NS(=O)(=O)c3cn(C)cn3)ccc2O[C@@H](C)CCCCO[C@@H]1CN(C)C(=O)Cc1ccccc1,x,63*,x,0,-3
CCNC(=O)N(CC)C[C@H]1N[C@@](Cc2ccccc2)(C(=O)OC)[C@H]2C(=O)N(Cc3ccccc3)C(=O)[C@@H]12,6,37*,-7,0,0
COc1ccc2c3c([nH]c2c1)[C@@H](CO)N(C(=O)c1cnccn1)CC31CN(C(=O)c2cnccn2)C1,x,-11,x,0,x
C[C@H](NC(=O)C[C@H]1C[C@H]2c3cc(NC(=O)NC4CCCC4)ccc3O[C@H]2[C@H](CO)O1)c1ccccc1,-8,28*,x,0,0
CC(=O)N[C@@H]1CC[C@@H](CCNC(=O)Nc2ccc(C(F)(F)F)cc2)O[C@H]1CO,-9,-1,x,0,-219
C[C@@H]1CN([C@@H](C)CO)C(=O)c2ccccc2-c2ccccc2CO[C@H]1CN(C)S(=O)(=O)c1ccccc1F,-7,x,x,-1,x
COc1ccc(NC(=O)Nc2ccc3c(c2)C(=O)N([C@@H](C)CO)C[C@@H](C)[C@H](CN(C)C(=O)C2CCCCC2)OCCCC[C@H](C)O3)cc1,x,-13,x,0,-4
Cc1ccc(CNC(=O)c2cccc3c2C(=O)c2ccc(N4CCOCC4)cc2S3(=O)=O)cc1,0,31*,-8,-1,6
CC(=O)N(C)c1ccc(N=Cc2cc3c(cc2[N+](=O)[O-])OCO3)cc1,5,5,-19,0,36*
CN(C)c1ccc(-c2ccnc3c2CC(C)(C(=O)NCC2CC2)O3)cc1 (stereo not drawn),35*,-10,-4,0,5
CNC[C@H]1Oc2ccc(NC(=O)CCN3CCOCC3)cc2C(=O)N([C@@H](C)CO)C[C@@H]1C,-8,x,x,-1,x
COc1cccc(-c2ccc3c(c2)[C@@H]2[C@@H](CCN2C(=O)c2cccc(F)c2)[C@@H](CO)N3)c1,-14,28*,x,0,-1
CC(Sc1ccccn1)C(=O)Nc1ccc2c(c1)OCCO2 (stereo not drawn),5,27*,-3,0,2
SMILES,FN deposit inh,DENV2 CPE,CaV13 FRET inh,XiGFP reactiv,Casp6 inh
C[C@@H]1CN([C@H](C)CO)C(=O)Cc2cc(NS(=O)(=O)c3ccccc3)ccc2O[C@H]1CN(C)Cc1ccc(Cl)c(Cl)c1,5,33*,x,0,-4
COc1cc([N+](=O)[O-])c(OC)cc1Nc1ccccc1C(=O)O,3,-8,-5,0,29
CCOc1ccc(S(=O)(=O)Nc2ccc(C(=O)N(CC)CC(=O)NCc3cccs3)cc2)cc1,0,11,55*,0,2
O=C(c1ccncc1)N1CCCCN2[C@H](C1)[C@H](c1ccc(C#Cc3ccccn3)cc1)[C@@H]2CO,x,-7,x,0,37*
COc1ccc(C(CNC(=O)COc2cc(C)ccc2Cl)N2CCCCC2)cc1 (stereo not drawn),x,37*,-7,0,-1
COc1cc(/C=C2\C(=N)N3N=C(S(C)(=O)=O)SC3=NC2=O)cc(OC)c1OCCOc1ccccc1C,7,2,-14,0,42*
CCCC#Cc1ccc([C@H]2[C@H](CO)N3C(=O)CN(C(=O)c4ccccc4)C[C@@H]23)cc1,x,-6,x,0,6
COc1ccc2c3c(n(C)c2c1)[C@@H](CO)N(Cc1ccccc1)CC31CN(C(=O)Nc2cccc(F)c2)C1,x,-4,x,0,3
CN(C[C@H]1N[C@@H](CO)[C@H]1c1ccc(-c2cccc(F)c2)cc1)C(=O)CC1CC1,-13,20*,x,0,x
N=c1c(C(=O)NCc2ccco2)cc2c(=O)n3ccccc3nc2n1Cc1ccc(Cl)cc1,x,x,5,x,x
NC1=C(Br)C(=O)c2ncccc2C1=O,9,0,-7,0,100*
O=C(C1CCCCC1)N1CCC2CC1c1cc(N3CCCCC3)ccc12 (stereo not drawn),0,7,-2,0,-4
COCCn1c(C(=O)N2CCCC2)cc2c1C[C@H]1CN(C(=O)c3ccccc3)[C@@](Cc3ccc(F)cc3)(C(=O)OC)[C@@H]21,5,64*,-13,0,2
CN1C(=O)c2cc(NC(=O)C3CCC3)ccc2OC[C@H]2O[C@H](CC(=O)NCCc3ccncc3)CC[C@@H]21,-1,5,x,0,-1
COCC(=O)N1CCC2(CC1)CN(C(=O)Nc1ccccc1F)[C@H](CO)c1[nH]c3cc(OC)ccc3c12,x,25*,x,0,-2
Oc1cc(Nc2cccnc2)cc2cccnc12,4,-1,-6,0,36*
CCC12CN(C(=O)c3ccco3)CC(CC)(CN(C(=O)c3ccco3)C1)C2=O,x,2,x,0,55*

# Compound activity: PubChem BioAssay, Broad Institute
